Measurements taken from ChEMBL document CHEMBL4138179, “Design, synthesis and cytotoxic activity of N-Modified oleanolic saponins bearing A glucosamine” (Eur J Med Chem, 2018).

Tests used:
[1] = Drug uptake in human HL60 cells at 15 uM for 15 hrs by DBCO-488 probe based fluorescence confocal microscopy; format: ADME, cell-based; conditions: hl-60, 15 h
Outline: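 HL-60 cells treated with azido-bearing compound (15 μM, 15 h); DMSO-diluted control. Cells fixed in 99% alcohol, permeabilized with 0.1% Triton X-100 in PBS for 15 min, then washed. Copper-free labeling with DBCO-488 (2 μM) plus 0.5 mg/mL BSA in PBS for 6 h. RedDot2 nuclear and CellBrite Blue membrane counterstains; imaged by confocal fluorescence microscopy.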

PC-3 = experiment: Cytotoxicity against human PC3 cells assessed as cell growth inhibition after 48 hrs by MTT assay; format: functional, cell-based; conditions: PC-3, 48 h
Outline: (§1)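 Cells from ATCC; HL-60 grown in IMDM, PC-3 in RPMI 1640, HT29 in DMEM, each with 10% FBS and penicillin/streptomycin, 37 °C, 5% CO2. Cells incubated without or with compound at the indicated concentrations and times. Mitochondrial MTT reduction read at 570 nm on a plate reader. IC50 given as mean ± SD of at least three independent experiments.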

HT-29 = experiment: Cytotoxicity against human HT-29 cells assessed as cell growth inhibition after 48 hrs by MTT assay; format: functional, cell-based; conditions: HT-29, 48 h; outline: as §1
HL-60 [2] = experiment: Cytotoxicity against human HL60 cells assessed as cell growth inhibition after 48 hrs by MTT assay; format: functional, cell-based; conditions: HL-60, 48 h; outline: as §1
HL-60 [3] = experiment: Induction of mitochondrial membrane depolarization in human HL60 cells after 24 hrs by JC-1 staining based flow cytometry; format: functional, cell-based
Outline: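 HL-60 cells exposed to a range of compound concentrations under the MTT culture conditions, untreated control included. After 1 day, cells stained with JC-1 (final 2 μM) at 37 °C for 30 min, then harvested. Flow cytometry gives the percentage loss of mitochondrial membrane potential.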

Row | Drug uptake [1] | Structure (SMILES) | IC50 (PC-3) [µM] | IC50 (HT-29) [µM] | IC50 (HL-60 [2]) [µM] | Activity (HL-60 [3])
1 | Active | CC1(C)CC[C@]2(C(=O)O)CC[C@]3(C)C(=CC[C@H]4C3(C)CC[C@H]3C(C)(C)[C@@H](O[C@@H]5O[C@H](CO)[C@@H](O)[C@H](O)[C@H]5NC(=O)CCc5cn(-c6cc7ccc(O)cc7oc6=O)nn5)CC[C@@]34C)[C@@H]2C1 (single isomer, unassigned) |  |  |  | 
2 |  | CCCCCCC(=O)N[C@H]1[C@H](O[C@H]2CC[C@]3(C)[C@H]4CC=C5[C@@H]6CC(C)(C)CC[C@]6(C(=O)O)CC[C@@]5(C)[C@]4(C)CC[C@H]3C2(C)C)O[C@H](CO)[C@@H](O)[C@@H]1O | > 30 | > 30 | 2.85 | Dose-dependent effect
